In ChEMBL document CHEMBL1155897, “Structure-antitussive activity relationships of naltrindole derivatives. Identification of novel and potent antitussive agents” (J Med Chem, 2008):
Calls of active or inactive are those of the source. The calls are words filed in the database; no cut-off is given here.

Tests used:
[1] = target: T1, Kappa-type opioid receptor (Cavia porcellus, UniProt P41144); assay: Displacement of […] from kappa opioid receptor in Hartley guinea pig brain membrane; assay type: cell membranes
T1 sequence (P41144 whole entry): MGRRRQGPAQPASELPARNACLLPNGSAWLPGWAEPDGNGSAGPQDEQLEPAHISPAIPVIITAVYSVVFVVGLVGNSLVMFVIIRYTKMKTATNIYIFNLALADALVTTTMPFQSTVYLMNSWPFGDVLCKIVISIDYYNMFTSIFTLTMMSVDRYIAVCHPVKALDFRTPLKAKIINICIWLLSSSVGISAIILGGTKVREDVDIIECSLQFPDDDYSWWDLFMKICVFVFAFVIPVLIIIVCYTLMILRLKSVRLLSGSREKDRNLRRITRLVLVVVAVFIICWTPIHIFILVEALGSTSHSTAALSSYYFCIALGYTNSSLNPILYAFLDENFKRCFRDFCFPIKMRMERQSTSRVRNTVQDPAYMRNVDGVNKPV

Mu-type opioid receptor [2] = target: T2, Mu-type opioid receptor (Cavia porcellus, UniProt P97266); assay: Displacement of [3H]DAMGO from mu opioid receptor in Hartley guinea pig brain membrane; assay type: cell membranes
T2 sequence (P97266 whole entry): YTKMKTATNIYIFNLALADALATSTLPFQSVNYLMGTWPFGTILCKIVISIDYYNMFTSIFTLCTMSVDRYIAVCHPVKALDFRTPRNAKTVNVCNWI
Outline: (§1)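 Brains from 4-week male Hartley guinea pigs were split into forebrain (µ, δ) and cerebellum (κ). Membranes were homogenised in 50 mM Tris-HCl pH 7.4 and held 1 h at 4 °C to remove endogenous ligands.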

Rattus norvegicus [3] = assay: Antitussive activity in ip dosed Sprague-Dawley rat assessed as reduction in number of capsaicin-induced coughs; assay type: functional
Mu-type opioid receptor [4] = target: T3, Mu-type opioid receptor (Mus musculus, UniProt P42866); assay: Antagonist activity at mu opioid receptor in electrically-induced ddY mouse vas deferens assessed as effect on […]-induced inhibition of electrically-stimulated contraction at 10 uM; assay type: functional, tissue-based; details: read-out: pA2 (converted)
T3 sequence (P42866 whole entry): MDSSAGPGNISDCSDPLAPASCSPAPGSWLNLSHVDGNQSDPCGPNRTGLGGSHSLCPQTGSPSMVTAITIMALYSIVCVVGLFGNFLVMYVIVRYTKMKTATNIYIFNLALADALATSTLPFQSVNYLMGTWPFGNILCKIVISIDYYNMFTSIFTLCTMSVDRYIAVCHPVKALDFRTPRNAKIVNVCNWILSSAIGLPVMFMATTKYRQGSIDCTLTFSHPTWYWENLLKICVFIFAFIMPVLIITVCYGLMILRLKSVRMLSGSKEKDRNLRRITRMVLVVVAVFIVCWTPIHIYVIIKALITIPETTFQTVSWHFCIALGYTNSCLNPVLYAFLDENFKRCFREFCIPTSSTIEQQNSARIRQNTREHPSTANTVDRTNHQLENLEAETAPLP

[5] = Displacement of [3H]NTI from delta opioid receptor in Hartley guinea pig brain membrane; assay type: cell membranes, Cavia porcellus; outline: as §1
[6] = target: Mu-type opioid receptor (Homo sapiens) (UniProt P35372); assay: Agonist activity at human mu opioid receptor expressed in CHO cells assessed as stimulation of [35S]GTPgammaS binding at 1 uM relative to DAMGO; assay type: functional, cell-based
Sequence of Mu-type opioid receptor (Homo sapiens) (P35372 whole entry): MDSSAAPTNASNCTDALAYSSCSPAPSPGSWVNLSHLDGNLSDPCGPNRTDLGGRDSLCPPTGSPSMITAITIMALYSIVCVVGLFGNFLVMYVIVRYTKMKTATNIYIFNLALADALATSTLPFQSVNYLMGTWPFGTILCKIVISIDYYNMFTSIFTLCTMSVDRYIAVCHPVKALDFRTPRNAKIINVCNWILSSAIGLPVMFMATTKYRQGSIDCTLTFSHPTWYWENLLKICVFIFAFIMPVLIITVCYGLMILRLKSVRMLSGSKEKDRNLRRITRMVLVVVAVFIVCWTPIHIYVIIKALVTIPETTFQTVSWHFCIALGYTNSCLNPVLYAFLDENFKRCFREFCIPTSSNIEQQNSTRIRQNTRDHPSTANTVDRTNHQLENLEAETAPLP
Outline: (§2)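 Compound was preincubated 20 min at 30 °C, then 60 min with SPA beads. 0.3 nM [35S]GTPγS was added for 30 min.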

Cavia porcellus [7] = species on record: Cavia porcellus; assay: Selectivity for delta opioid receptor over kappa opioid receptor in Hartley guinea pig brain membrane; assay type: cell membranes
Cavia porcellus [8] = species on record: Cavia porcellus; assay: Selectivity for delta opioid receptor over mu opioid receptor in Hartley guinea pig brain membrane; assay type: cell membranes
[9] = target: Delta-type opioid receptor (Homo sapiens) (UniProt P41143); assay: Agonist activity at human delta opioid receptor expressed in CHO cells assessed as stimulation of [35S]GTPgammaS binding at 1 uM relative to DPDPE; assay type: functional, cell-based; outline: as §2
Sequence of Delta-type opioid receptor (Homo sapiens) (P41143 whole entry): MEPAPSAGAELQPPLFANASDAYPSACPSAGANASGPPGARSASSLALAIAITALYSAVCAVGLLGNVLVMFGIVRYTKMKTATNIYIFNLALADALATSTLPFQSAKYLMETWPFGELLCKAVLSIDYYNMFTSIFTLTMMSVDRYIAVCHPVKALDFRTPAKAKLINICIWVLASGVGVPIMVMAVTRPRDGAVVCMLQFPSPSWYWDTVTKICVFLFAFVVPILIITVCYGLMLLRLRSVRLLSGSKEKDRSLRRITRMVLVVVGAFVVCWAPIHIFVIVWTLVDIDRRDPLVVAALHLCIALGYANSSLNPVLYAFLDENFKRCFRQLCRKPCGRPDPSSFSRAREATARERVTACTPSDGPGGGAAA

[10] = target: T4, Kappa-type opioid receptor (Mus musculus, UniProt P33534); assay: Antagonist activity at kappa opioid receptor in electrically-induced ddY mouse vas deferens assessed as effect on U50,488H-induced inhibition of electrically-stimulated contraction at 10 uM; assay type: functional, tissue-based; details: read-out: pA2 (converted)
T4 sequence (P33534 whole entry): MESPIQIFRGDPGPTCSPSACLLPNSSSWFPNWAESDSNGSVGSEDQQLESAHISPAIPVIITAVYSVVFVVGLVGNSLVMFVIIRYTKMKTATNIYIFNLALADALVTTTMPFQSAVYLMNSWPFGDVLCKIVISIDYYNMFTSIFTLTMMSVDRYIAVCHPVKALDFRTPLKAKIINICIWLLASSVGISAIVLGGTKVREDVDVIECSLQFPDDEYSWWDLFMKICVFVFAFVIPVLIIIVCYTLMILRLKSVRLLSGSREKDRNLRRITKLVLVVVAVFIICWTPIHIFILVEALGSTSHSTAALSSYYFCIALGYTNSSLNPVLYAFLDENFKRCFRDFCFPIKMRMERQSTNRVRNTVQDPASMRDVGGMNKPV
Outline: (§3)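 Vas deferens from male ddy mice was mounted in a Magnus tube at 37 °C in Krebs-Henseleit gassed with 95% O2/5% CO2 and electrically stimulated. Antagonist was added 20 min before cumulative agonist: DPDPE (δ), U-50,488H (κ) or morphine (µ). Dose ratio is the agonist IC50 with versus without antagonist, as mean of N=4. pA2 = −log([B]/(dose ratio − 1)).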

[11] = target: Kappa-type opioid receptor (Homo sapiens) (UniProt P41145); assay: Agonist activity at human kappa opioid receptor expressed in HEK293 cells assessed as stimulation of [35S]GTPgammaS binding at 1 uM relative to U69,593; assay type: functional, cell-based; outline: as §2
Sequence of Kappa-type opioid receptor (Homo sapiens) (P41145 whole entry): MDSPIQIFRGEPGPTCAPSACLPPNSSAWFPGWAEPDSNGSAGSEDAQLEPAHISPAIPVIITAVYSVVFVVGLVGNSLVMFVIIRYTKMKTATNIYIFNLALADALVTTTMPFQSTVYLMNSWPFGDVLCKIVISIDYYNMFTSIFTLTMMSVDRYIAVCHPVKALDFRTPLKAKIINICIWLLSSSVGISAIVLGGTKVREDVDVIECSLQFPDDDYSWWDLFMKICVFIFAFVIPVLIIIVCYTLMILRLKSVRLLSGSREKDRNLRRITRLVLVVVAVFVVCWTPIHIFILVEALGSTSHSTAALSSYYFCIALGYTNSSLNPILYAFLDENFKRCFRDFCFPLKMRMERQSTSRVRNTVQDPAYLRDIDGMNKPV

[12] = target: T5, Delta-type opioid receptor (Mus musculus, UniProt P32300); assay: Antagonist activity at delta opioid receptor in electrically-induced ddY mouse vas deferens assessed as effect on DPDPE-induced inhibition of electrically-stimulated contraction at 10 uM; assay type: functional, tissue-based; details: read-out: pA2 (converted); outline: as §3
T5 sequence (P32300 whole entry): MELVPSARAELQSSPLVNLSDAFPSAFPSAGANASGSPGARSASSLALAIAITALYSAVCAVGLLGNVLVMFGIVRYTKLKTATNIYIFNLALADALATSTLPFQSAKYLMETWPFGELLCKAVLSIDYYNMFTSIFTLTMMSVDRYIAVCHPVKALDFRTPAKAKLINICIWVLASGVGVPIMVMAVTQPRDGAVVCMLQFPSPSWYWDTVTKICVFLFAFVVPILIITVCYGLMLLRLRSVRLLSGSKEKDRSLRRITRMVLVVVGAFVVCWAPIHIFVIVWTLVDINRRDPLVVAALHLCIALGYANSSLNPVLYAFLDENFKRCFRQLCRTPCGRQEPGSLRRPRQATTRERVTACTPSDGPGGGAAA

Rattus norvegicus [13] = assay: Antitussive activity in po dosed Sprague-Dawley rat assessed as reduction in number of capsaicin-induced coughs; assay type: functional
[14] = target: T4, Kappa-type opioid receptor; assay: Antagonist activity at kappa opioid receptor in electrically-induced ddY mouse vas deferens assessed as effect on U50,488H-induced inhibition of electrically-stimulated contraction at 100 uM; assay type: functional, tissue-based; details: read-out: pA2 (converted); outline: as §3
Mu-type opioid receptor [15] = target: T3, Mu-type opioid receptor; assay: Antagonist activity at mu opioid receptor in electrically-induced ddY mouse vas deferens assessed as effect on morphine-induced inhibition of electrically-stimulated contraction at 30 uM; assay type: functional, tissue-based; details: read-out: pA2 (converted); outline: as §3
[16] = target: T5, Delta-type opioid receptor; assay: Antagonist activity at delta opioid receptor in electrically-induced ddY mouse vas deferens assessed as effect on DPDPE-induced inhibition of electrically-stimulated contraction at 30 uM; assay type: functional, tissue-based; details: read-out: pA2 (converted); outline: as §3
[17] = target: T4, Kappa-type opioid receptor; assay: Antagonist activity at kappa opioid receptor in electrically-induced ddY mouse vas deferens assessed as effect on U50,488H-induced inhibition of electrically-stimulated contraction at 30 uM; assay type: functional, tissue-based; details: read-out: pA2 (converted); outline: as §3
Rattus norvegicus [18] = assay: Effect on Sprague-Dawley rat capsaicin-induced cough nodel assessed as increase in number of coughs at 10 mg/kg, sc; assay type: functional, organism-based; parameters: dose 10 mg/kg
[19] = Binding affinity to guinea pig delta opioid receptor; parameters: species or system Cavia porcellus; outline: as §1
Mu-type opioid receptor [20] = target: T2, Mu-type opioid receptor; assay: Binding affinity to guinea pig mu opioid receptor; outline: as §1
[21] = target: T1, Kappa-type opioid receptor; assay: Binding affinity to guinea pig kappa opioid receptor; outline: as §1
[22] = target: T5, Delta-type opioid receptor; assay: Antagonist activity at delta opioid receptor in electrically-induced ddY mouse vas deferens assessed as effect on DPDPE-induced inhibition of electrically-stimulated contraction at 100 uM; assay type: functional, tissue-based; details: read-out: pA2 (converted); outline: as §3

Row | Structure (SMILES) | Ki [1] [nM] | Ki (Mu-type opioid receptor [2]) [nM] | ED50 (Rattus norvegicus [3]) [mg/kg] | Ki [5] [nM] | Activity [6] [%] | Selectivity ratio (Cavia porcellus [7]) | Selectivity ratio (Cavia porcellus [8]) | Activity [9] [%] | Activity [11] [%] | also measured
1 | Oc1ccc2c3c1O[C@H]1c4c(c5cccc6c5n4CCCC6)C[C@@]4(O)[C@@H](C2)N(CC2CC2)CC[C@]314 | 40 | 113 | 0.0123 | 2.26 | -1 | 18 | 50 | 20 | 32 | Kb (Mu-type opioid receptor [4]): 18.2 nM; Kb [10]: 51.3 nM
2 | COc1ccc2c3c1O[C@H]1c4c(c5cccc6c5n4CCCC6)C[C@@]4(O)[C@@H](C2)N(CC2CC2)CC[C@]314 | 3340 | > 3670 | – | 274 | -1 | 12 | > 13 | 45 | 11 | Kb [12]: 295 nM; Kb [10]: 17 nM
3 | COc1ccc2c3c1O[C@H]1c4c(c5cccc(C)c5n4C)C[C@@]4(O)[C@@H](C2)N(CC2CC2)CC[C@]314 | – | – | 0.00635 | – | – | – | – | – | – | –
4 | COc1ccc2c3c1O[C@H]1c4c(c5cccc6c5n4CCC6)C[C@@]4(O)[C@@H](C2)N(CC2CC2)CC[C@]314.CS(=O)(=O)O | 3290 | > 3670 | – | 79 | -1 | 42 | > 46 | 47 | 8 | ED50 (Rattus norvegicus [13]): 0.0064 mg/kg; Kb [14]: 67.6 nM
5 | Oc1ccc2c3c1O[C@H]1c4c(c5cccc6c5n4CCC6)C[C@@]4(O)[C@@H](C2)N(CC2CC2)CC[C@]314 | 15.1 | 60.6 | – | 0.673 | 1 | 22 | 90 | -2 | 26 | Kb (Mu-type opioid receptor [15]): 12.6 nM; Kb [16]: 0.794 nM; Kb [17]: 27.5 nM
6 | CCCn1c2c(c3ccccc31)C[C@@]1(O)[C@H]3Cc4ccc(OC)c5c4[C@@]1(CCN3CC1CC1)[C@H]2O5 | – | – | 0.0148 | – | – | – | – | – | – | –
7 | Cn1c2c(c3ccccc31)C[C@@]1(O)[C@H]3Cc4ccc(O)c5c4[C@@]1(CCN3CC1CC1)[C@H]2O5 | – | – | 0.204 | – | – | – | – | – | – | –
8 | CCn1c2c(c3cccc(C)c31)C[C@@]1(O)[C@H]3Cc4ccc(OC)c5c4[C@@]1(CCN3CC1CC1)[C@H]2O5 | 4650 | > 3670 | 0.00179 | 218 | 1 | 21 | > 17 | 47 | 21 | –
9 | CN1CC[C@]2(c3cccc(O)c3)Cc3nc4ccccc4cc3C[C@H]2C1 (relative stereo) | – | – | – | – | – | – | – | – | – | Activity (Rattus norvegicus [18]): Active
10 | COc1ccc2c3c1O[C@H]1c4[nH]c5ccccc5c4C[C@@]4(O)[C@@H](C2)N(CC2CC2)CC[C@]314 | – | – | – | – | – | – | – | – | – | Ki [19]: 6.57 nM; Ki (Mu-type opioid receptor [20]): 2510 nM; Ki [21]: 3910 nM
11 | Oc1ccc2c3c1O[C@H]1c4[nH]c5ccccc5c4C[C@@]4(O)[C@@H](C2)N(CC2CC2)CC[C@]314 [NALTRINDOLE] | 7.44 | 12.7 | – | 0.135 | 5 | 55 | 94 | -3 | 12 | Ki [19]: 0.217 nM; ED50 (Rattus norvegicus [13]): 1.83 mg/kg; Ki (Mu-type opioid receptor [20]): 27 nM
12 | Oc1ccc2c3c1O[C@H]1c4[nH]c5c6c(ccc5c4C[C@@]4(O)[C@@H](C2)N(CC2CC2)CC[C@]314)CCCC6 | 52 | 200 | – | 6.32 | -1 | 8.2 | 32 | 19 | 33 | Kb [22]: 23.4 nM; Kb [14]: 1660 nM
13 | Oc1ccc2c3c1O[C@H]1c4c(c5cccc6c5n4CC6)C[C@@]4(O)[C@@H](C2)N(CC2CC2)CC[C@]314 | 7.99 | 23.2 | – | 0.295 | 0 | 27 | 79 | 26 | 3 | Kb (Mu-type opioid receptor [15]): 15.8 nM; Kb [17]: 7.94 nM
